From ChEMBL document CHEMBL1147441, “A new series of potent oxindole inhibitors of CDK2” (Bioorg Med Chem Lett, 2004)

Key:
[1] = tested on: SW480; assay: Percent inhibition of SW480 cell growth in G2-M phase at 270 nm concentration in FACS cell cycle after 24 h of treatment; type: functional, Homo sapiens
Summary of the method: (§1)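 SW480 cells were exposed to compound for 4, 16 or 24 h. Cells were fixed in 70% ethanol, pelleted for 1 min at 3000g at 25 °C and washed once in PBS. They were then treated with ribonuclease for 15 min at 37 °C and stained with propidium iodide for 30 min at room temperature. Flow cytometry gave the % of cells in G0-G1, S, G2-M and subG0, and the G2/G1 ratio.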

[2] = tested on: SW480; assay: Percent inhibition of SW480 cell growth in G2-M phase at 0 nm concentration in FACS cell cycle after 16 hr of treatment; type: functional, Homo sapiens; summary of the method: as §1
[3] = tested on: SW480; assay: Percent inhibition of SW480 cell growth in S phase at 270 nm concentration in FACS cell cycle after 24 hr of treatment; type: functional, Homo sapiens; summary of the method: as §1
[4] = Inhibition ratio of G2 and G1 phase cellular fractions of SW480 cells treated with compound at 0 nM concentration at 24 h; type: functional; summary of the method: as §1
[5] = tested on: SW480; assay: Percent inhibition of SW480 cell growth in sub G0 phase at 270 nm concentration in FACS cell cycle after 16 hr of treatment; type: functional, Homo sapiens; summary of the method: as §1
[6] = molecular target: Cyclin-dependent kinase 2/cyclin E (Homo sapiens, UniProt P24941); assay: In vitro inhibition of recombinant Cyclin Dependent Kinase-2/Cyclin E.; type: protein-complex assay
[7] = tested on: SW480; assay: Percent inhibition of SW480 cell growth in sub G0 phase at 270 nm concentration in FACS cell cycle after 4 hr of treatment; type: functional, Homo sapiens; summary of the method: as §1
[8] = tested on: SW480; assay: Percent inhibition of SW480 cell growth in G2-M phase at 0 nm concentration in FACS cell cycle after 4 hr of treatment; type: functional, Homo sapiens; summary of the method: as §1
[9] = Inhibition ratio of G2 and G1 phase cellular fractions of SW480 cells treated with compound at 92 nM concentration at 4 h; type: functional; summary of the method: as §1
[10] = tested on: SW480; assay: Percent inhibition of SW480 cell growth in G2-M phase at 92 nm concentration in FACS cell cycle after 16 hr of treatment; type: functional, Homo sapiens; summary of the method: as §1
[11] = Inhibition ratio of G2 and G1 phase cellular fractions of SW480 cells treated with compound at 270 nM concentration at 16 h; type: functional; summary of the method: as §1
[12] = tested on: SW480; assay: Percent inhibition of SW480 cell growth in G2-M phase at 270 nm concentration in FACS cell cycle after 16 hr of treatment; type: functional, Homo sapiens; summary of the method: as §1
[13] = Inhibition ratio of G2 and G1 phase cellular fractions of SW480 cells treated with compound at 0 nM concentration at 16 h; type: functional; summary of the method: as §1
[14] = tested on: SW480; assay: Percent inhibition of SW480 cell growth in S phase at 92 nm concentration in FACS cell cycle after 24 hr of treatment; type: functional, Homo sapiens; summary of the method: as §1
[15] = tested on: SW480; assay: Percent inhibition of SW480 cell growth in G0-G1 phase at 0 nm concentration in FACS cell cycle after 16 hr of treatment; type: functional, Homo sapiens; summary of the method: as §1
[16] = Inhibition ratio of G2 and G1 phase cellular fractions of SW480 cells treated with compound at 92 nM concentration at 24 h; type: functional; summary of the method: as §1
[17] = tested on: SW480; assay: Percent inhibition of SW480 cell growth in G0-G1 phase at 270 nm concentration in FACS cell cycle after 16 hr of treatment; type: functional, Homo sapiens; summary of the method: as §1
[18] = tested on: SW480; assay: Percent inhibition of SW480 cell growth in G0-G1 phase at 0 nm concentration in FACS cell cycle after 24 hr of treatment; type: functional, Homo sapiens; summary of the method: as §1
[19] = Inhibition ratio of G2 and G1 phase cellular fractions of SW480 cells treated with compound at 0 nM concentration at 4 h; type: functional; summary of the method: as §1
[20] = tested on: SW480; assay: Percent inhibition of SW480 cell growth in S phase at 270 nm concentration in FACS cell cycle after 4 hr of treatment; type: functional, Homo sapiens; summary of the method: as §1
[21] = tested on: SW480; assay: Percent inhibition of SW480 cell growth in sub G0 phase at 92 nm concentration in FACS cell cycle after 24 hr of treatment; type: functional, Homo sapiens; summary of the method: as §1
[22] = tested on: SW480; assay: Percent inhibition of SW480 cell growth in G2-M phase at 270 nm concentration in FACS cell cycle after 4 hr of treatment; type: functional, Homo sapiens; summary of the method: as §1
[23] = tested on: SW480; assay: Percent inhibition of SW480 cell growth in S phase at 92 nm concentration in FACS cell cycle after 4 hr of treatment; type: functional, Homo sapiens; summary of the method: as §1
[24] = tested on: SW480; assay: Percent inhibition of SW480 cell growth in G0-G1 phase at 92 nm concentration in FACS cell cycle after 24 hr of treatment; type: functional, Homo sapiens; summary of the method: as §1
[25] = tested on: SW480; assay: Percent inhibition of SW480 cell growth in G0-G1 phase at 270 nm concentration in FACS cell cycle after 24 hr of treatment; type: functional, Homo sapiens; summary of the method: as §1
[26] = tested on: SW480; assay: Percent inhibition of SW480 cell growth in sub G0 phase at 0 nm concentration in FACS cell cycle after 16 hr of treatment; type: functional, Homo sapiens; summary of the method: as §1
[27] = tested on: SW480; assay: Percent inhibition of SW480 cell growth in S phase at 92 nm concentration in FACS cell cycle after 16 hr of treatment; type: functional, Homo sapiens; summary of the method: as §1
[28] = tested on: SW480; assay: Percent inhibition of SW480 cell growth in G0-G1 phase at 270 nm concentration in FACS cell cycle after 4 hr of treatment; type: functional, Homo sapiens; summary of the method: as §1
[29] = tested on: SW480; assay: Percent inhibition of SW480 cell growth in sub G0 phase at 270 nm concentration in FACS cell cycle after 24 h of treatment; type: functional, Homo sapiens; summary of the method: as §1
[30] = Inhibition ratio of G2 and G1 phase cellular fractions of SW480 cells treated with compound at 270 nM concentration at 4 h; type: functional; summary of the method: as §1
[31] = tested on: SW480; assay: Percent inhibition of SW480 cell growth in G2-M phase at 92 nm concentration in FACS cell cycle after 24 hr of treatment; type: functional, Homo sapiens; summary of the method: as §1
[32] = tested on: SW480; assay: Percent inhibition of SW480 cell growth in G2-M phase at 92 nm concentration in FACS cell cycle after 4 hr of treatment; type: functional, Homo sapiens; summary of the method: as §1
[33] = tested on: SW480; assay: Percent inhibition of SW480 cell growth in S phase at 270 nm concentration in FACS cell cycle after 16 hr of treatment; type: functional, Homo sapiens; summary of the method: as §1
[34] = tested on: SW480; assay: Percent inhibition of SW480 cell growth in sub G0 phase at 0 nm concentration in FACS cell cycle after 4 hr of treatment; type: functional, Homo sapiens; summary of the method: as §1
[35] = tested on: SW480; assay: Percent inhibition of SW480 cell growth in sub G0 phase at 92 nm concentration in FACS cell cycle after 4 hr of treatment; type: functional, Homo sapiens; summary of the method: as §1
[36] = tested on: SW480; assay: Percent inhibition of SW480 cell growth in G0-G1 phase at 92 nm concentration in FACS cell cycle after 16 hr of treatment; type: functional, Homo sapiens; summary of the method: as §1
[37] = tested on: SW480; assay: Percent inhibition of SW480 cell growth in S phase at 0 nm concentration in FACS cell cycle after 16 hr of treatment; type: functional, Homo sapiens; summary of the method: as §1
[38] = tested on: SW480; assay: Percent inhibition of SW480 cell growth in sub G0 phase at 92 nm concentration in FACS cell cycle after 16 h of treatment; type: functional, Homo sapiens; summary of the method: as §1
[39] = tested on: SW480; assay: Percent inhibition of SW480 cell growth in sub G0 phase at 0 nm concentration in FACS cell cycle after 24 hr of treatment; type: functional, Homo sapiens; summary of the method: as §1
[40] = tested on: SW480; assay: Percent inhibition of SW480 cell growth in S phase at 0 nm concentration in FACS cell cycle after 24 hr of treatment; type: functional, Homo sapiens; summary of the method: as §1
[41] = Inhibition ratio of G2 and G1 phase cellular fractions of SW480 cells treated with compound at 270 nM concentration at 24 h; type: functional; summary of the method: as §1
[42] = tested on: SW480; assay: Percent inhibition of SW480 cell growth in G0-G1 phase at 0 nm concentration in FACS cell cycle after 4 hr of treatment; type: functional, Homo sapiens; summary of the method: as §1
[43] = tested on: SW480; assay: Percent inhibition of SW480 cell growth in G2-M phase at 0 nm concentration in FACS cell cycle after 24 hr of treatment; type: functional, Homo sapiens; summary of the method: as §1
[44] = tested on: SW480; assay: Percent inhibition of SW480 cell growth in G0-G1 phase at 92 nm concentration in FACS cell cycle after 4 hr of treatment; type: functional, Homo sapiens; summary of the method: as §1
[45] = Inhibition ratio of G2 and G1 phase cellular fractions of SW480 cells treated with compound at 92 nM concentration at 16 h; type: functional; summary of the method: as §1
[46] = tested on: SW480; assay: In vitro inhibition of SW480 (human colon cancer) cell proliferation.; type: functional, cell-based
Summary of the method: (§2)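 MTT-based proliferation assay run on tumour cells. IC50 values were taken from a single experiment.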

[47] = tested on: MDA-MB-435; assay: In vitro inhibition of MDA MB 435 (human breast cancer) cell proliferation.; type: functional, cell-based; summary of the method: as §2
[48] = tested on: SW480; assay: Percent inhibition of SW480 cell growth in S phase at 0 nm concentration in FACS cell cycle after 4 h of treatment; type: functional, Homo sapiens; summary of the method: as §1

SMILES: COc1cc[nH]c1/C=C1\C(=O)Nc2ccc(F)c(C#CC3(O)CCNCC3)c21.Cl
- G2/M [1]: 35.45%
- G2/M [2]: 14.84%
- S [3]: 14.54%
- Ratio [4]: 1.95%
- SubG0 [5]: 43.52%
- IC50 [6]: 6 nM
- SubG0 [7]: 14.47%
- G2/M [8]: 18.42%
- Ratio [9]: 1.95%
- G2/M [10]: 15.72%
- Ratio [11]: 1.94%
- G2/M [12]: 38.44%
- Ratio [13]: 1.95%
- S [14]: 30.15%
- G0/G1 [15]: 46.55%
- Ratio [16]: 1.96%
- G0/G1 [17]: 47.74%
- G0/G1 [18]: 52.41%
- Ratio [19]: 1.94%
- S [20]: 34.26%
- SubG0 [21]: 11.67%
- G2/M [22]: 21.8%
- S [23]: 29.14%
- G0/G1 [24]: 54.68%
- G0/G1 [25]: 50%
- SubG0 [26]: 11.29%
- S [27]: 28.43%
- G0/G1 [28]: 43.9%
- SubG0 [29]: 46.86%
- Ratio [30]: 1.95%
- G2/M [31]: 15.16%
- G2/M [32]: 18.36%
- S [33]: 13.82%
- SubG0 [34]: 13.29%
- SubG0 [35]: 11.17%
- G0/G1 [36]: 55.84%
- S [37]: 38.61%
- SubG0 [38]: 13.52%
- SubG0 [39]: 11.85%
- S [40]: 32.7%
- Ratio [41]: 1.94%
- G0/G1 [42]: 49.25%
- G2/M [43]: 14.89%
- G0/G1 [44]: 52.49%
- Ratio [45]: 1.96%
- IC50 [46]: 92 nM
- IC50 [47]: 110 nM
- S [48]: 32.33%
